Here are results for 3 compounds from ChEMBL document CHEMBL1268966, “Tetrasubstituted naphthalene diimide ligands with selectivity for telomeric G-quadruplexes and cancer cells” (Bioorg Med Chem Lett, 2010).

Calls of active or inactive are those of the source. The calls are words filed in the database; no cut-off is given here.

Assay [1] relates to Nucleic Acid. Put plainly: Stabilization of duplex DNA assessed as inhibition of human TOPO 3-alpha binding to duplex DNA by EMSA assay. Type of assay: nucleic-acid assay. The gist of the method: (§1)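 In vitro EMSA measuring displacement of hPOT1 or Topo IIIα binding to the telomeric sequence WT26. For Topo IIIα, a duplex DNA substrate was tested in parallel.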
The subject of assay [2] is Nucleic Acid. Put plainly: Stabilization of Wt26 G-telomeric quadruplex DNA assessed as inhibition of human TOPO 3-alpha binding to DNA by EMSA assay. Type of assay: nucleic-acid assay. The gist of the method: as §1
For assay [3], the system named is MIA PaCa-2. Put plainly: Cytotoxicity against human MIAPaCa2 cells after 96 hrs by SRB assay. The following applies: MIA PaCa-2, 96 h.
The test system of assay [4] is HPAC. Kind of assay: Cytotoxicity against human HPAC cells after 96 hrs by SRB assay.
Assay [5] relates to Nucleic Acid. Kind of assay: Stabilization of human F21T G4-telomeric quadruplex by FRET assay in presence of duplex to quadruplex DNA ratio of 10:1. It counts as nucleic-acid assay. The gist of the method: (§2)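 FRET melting temperature assay reporting the shift in quadruplex melting temperature. Competition runs added excess duplex DNA at different ratios, expressed as G-quartet concentration versus duplex nucleotide phosphate concentration.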

For assay [6], the system named is Nucleic Acid. Kind of assay: Stabilization of human c-kit1 G4 DNA sequence assessed as melting temperature by FRET assay. Type of assay: nucleic-acid assay.
Assay [7] deals with Nucleic Acid. Kind of assay: Stabilization of human G4-telomeric quadruplex 23-mer DNA assessed as topology at 1:1 to 1:15 DNA to compound ratio at pH 7.4 after 6 hrs by circular dichroism spectroscopy in presence of 100 mM Na+ ions. It counts as nucleic-acid assay. The gist of the method:
(§3)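 Circular dichroism spectra of the human telomeric 23-mer DNA at pH 7.4 with various DNA:ligand ratios.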

Assay [8] relates to PANC-1. Kind of assay: Cytotoxicity against human PANC1 cells after 96 hrs by SRB assay. The conditions noted are these: PANC-1, 96 h.
The subject of assay [9] is Nucleic Acid. Put plainly: Stabilization of human F21T G4-telomeric quadruplex assessed in presence of 300 fold excess duplex DNA by FRET assay. It counts as nucleic-acid assay. The gist of the method:
as §2

In assay [10] the test system is Nucleic Acid. Kind of assay: Stabilization of human G4-telomeric quadruplex 23-mer DNA assessed as topology at 1:1 to 1:15 DNA to compound ratio at pH 7.4 after 6 hrs by circular dichroism spectroscopy in presence of 100 mM K+ ions. Type of assay: nucleic-acid assay. Put shortly: as §3
For assay [11], the system named is MCF7. Kind of assay: Inhibition of human telomerase activity in human MCF7 cells at 50 nM after 1 week by modified TRAP assay. It counts as cell-based. Put shortly: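 MCF7 cells were exposed to 50 nM ligand for 1 week, then a further week. Telomerase activity was measured by a modified TRAP–LIG assay with denaturing gel separation. Each PCR product ladder's total intensity was scanned and integrated, then normalized to a positive control with untreated telomerase protein only.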

Assay [12] deals with Nucleic Acid. Put plainly: Stabilization of human c-kit2 G4 DNA sequence assessed as melting temperature by FRET assay. It counts as nucleic-acid assay.
In assay [13] the test system is Nucleic Acid. Kind of assay: Stabilization of Wt26 G-telomeric quadruplex DNA assessed as inhibition of human POT1 binding to DNA by EMSA assay. It counts as nucleic-acid assay. The gist of the method: as §1
Assay [14] deals with BXPC-3. Kind of assay: Cytotoxicity against human BxPC3 cells after 96 hrs by SRB assay. The following applies: BXPC-3, 96 h.
Assay [15] relates to Nucleic Acid. Kind of assay: Stabilization of human duplex DNA T-loop assessed as melting temperature by FRET assay. Type of assay: nucleic-acid assay.
Assay [16] has as its system A549. Kind of assay: Cytotoxicity against human A549 cells after 96 hrs by SRB assay. The conditions noted are these: A549, 96 h.
Assay [17] deals with Nucleic Acid. Put plainly: Stabilization of human F21T G4-telomeric quadruplex assessed as melting temperature by FRET assay. It counts as nucleic-acid assay. The gist of the method: as §2
The test system of assay [18] is MCF7. Kind of assay: Cytotoxicity against human MCF7 cells after 96 hrs by SRB assay. The following applies: MCF7, 96 h.
Assay [19] is described as follows: Cytotoxicity against human WI138 cells after 96 hrs by SRB assay.

On to `CN1CCN(CCCNc2cc3c4c(c(NCCCN5CCN(C)CC5)cc5c4c2C(=O)N(CCCN2CCN(C)CC2)C5=O)C(=O)N(CCCN2CCN(C)CC2)C3=O)CC1`, for which, in [1], the inhibition entry is “inactive”. In addition, the inhibition result in assay [2] and in assay [13] was “Active” each time. In addition, the IC50 is 0.111 µM in assay [3]; 0.186 µM in assay [4]; 0.148 µM in [8]; 1.52 µM in [14]; 0.108 µM in assay [16]; 0.167 µM in assay [18]. Moreover, in assay [19], the IC50 came to 9.04 µM. The result in assay [5], in assay [7] and in assay [10] was Active. Further, the deltaTm in assay [6] was found to be 1.8 K; in assay [12] it was 15.2 K; in assay [15], 1.3 K; in assay [17] it was 28.3 K. In addition, the Activity in assay [9] is 50%. Also, the inhibition in assay [11] came out at 50%.
As for `CN1CCN(CCCCCNc2cc3c4c(c(NCCCCCN5CCN(C)CC5)cc5c4c2C(=O)N(CCCCCN2CCN(C)CC2)C5=O)C(=O)N(CCCCCN2CCN(C)CC2)C3=O)CC1`, the inhibition entry in assay [1] was “inactive”. Besides, the inhibition result in assay [2] and in [13] was “Active” in each case. Besides, the IC50 in assay [3] came out at 0.121 µM; in assay [4] it was 0.205 µM; in [8] it was 0.193 µM; in assay [14], 0.759 µM; in assay [16], 0.258 µM; in assay [18], 0.196 µM. Also, 8.43 µM corresponded to half-maximal inhibition in assay [19] (IC50). In addition, the result in assay [5], in [7] and in assay [10] was Active. The deltaTm worked out at 1.5 K in assay [6], 7.7 K in assay [12], 0.2 K in [15] and 23.8 K in [17]. For the same compound, in assay [9], the Activity was determined as 50%.
In the case of `CN1CCN(CCCCNc2cc3c4c(c(NCCCCN5CCN(C)CC5)cc5c4c2C(=O)N(CCCCN2CCN(C)CC2)C5=O)C(=O)N(CCCCN2CCN(C)CC2)C3=O)CC1`, the IC50 is 0.073 µM in [3]; 0.117 µM in [4]; 0.106 µM in [8]; 1.02 µM in [14]; 0.069 µM in assay [16]; 0.1 µM in [18]. The compound further gave an IC50 in assay [19] of 5.5 µM. The outcome in [5], in assay [7] and in assay [10] was Active. Further, the deltaTm in assay [6] was determined as 4.9 K; in [12], 16.7 K; in assay [15] it was 0.1 K; in assay [17] it was 24.7 K. Moreover, in assay [9], the Activity is 50%.
